From ChEMBL document CHEMBL2040832, “Design and synthesis of new (E)-cinnamic N-acylhydrazones as potent antitrypanosomal agents” (Eur J Med Chem, 2012)

Experiments:
Trypanosoma cruzi [1] = experiment: Antitrypanosomal activity against bloodstream form of Trypanosoma cruzi Y trypomastigotes infected in Swiss mouse; assay type: functional, organism-based
Trypanosoma cruzi [2] = experiment: Antitrypanosomal activity against Trypanosoma cruzi Tulahuen C2C4 intracellular amastigotes infected in rat L6 cells after 4 days by photometry; assay type: functional, organism-based; settings: Tulahuen C2C4, L6, 96 h
How it was run: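 L6 rat myoblasts seeded at 2000 cells/well in RPMI 1640 with 10% FBS and 2 mM L-glutamine; after 24 h infected with 5000 T. cruzi Tulahuen C2C4 LacZ trypomastigotes. At 48 h medium replaced with seven 3-fold serial drug dilutions spanning 0.123 to 90 µg/mL.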

Cruzipain [3] = target: T1, Cruzipain (Trypanosoma cruzi, UniProt P25779); experiment: Inhibition of Trypanosoma cruzi cruzain
How it was run: (§1)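 Purified C-terminally truncated cruzain from E. coli (M15 or DH5a), 0.64 nM, in 50 mM sodium phosphate, 100 mM NaCl, 5 mM EDTA, 5 mM DTT, pH 6.5, preincubated with inhibitor 5 min at room temperature before Z-Phe-Arg-AMC. AMC release followed by fluorescence (ex 355, em 460 nm). IC₅₀ by nonlinear regression from ≥7 concentrations giving 20–85% inhibition, relative to uninhibited activity.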

[4] = Selectivity index, ratio of IC50 for mouse J774 cells to IC50 for bloodstream form of Trypanosoma cruzi trypomastigote; assay type: toxicity, cell-based; settings: read-out: Ratio IC50
J774 = experiment: Cytotoxicity against mouse J774 cells after 18 hrs by MTT assay; assay type: cell-based; settings: J774, 18 h
How it was run: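 J774 macrophages plated at 2.5 × 10⁶ cells/mL for 1 h (5% CO₂, 37 °C), non-adherent cells washed off with RPMI 1640. Adherent cells exposed to compounds (0.1–[…]), medium alone or 3% Tween 20 in triplicate for 18 h; MTT added for 4 h, formazan dissolved in DMSO, absorbance at 540 nm; LC₅₀ reported.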

Cruzipain [5] = target: T1, Cruzipain; experiment: Inhibition of Trypanosoma cruzi C-terminally truncated cruzain expressed in Escherichia coli using Z-Phe-Arg-AMC as substrate incubated for 5 mins prior to substrate addition by spectrofluorometry; how it was run: as §1

T1 sequence (P25779 whole entry, the tested form may be a part): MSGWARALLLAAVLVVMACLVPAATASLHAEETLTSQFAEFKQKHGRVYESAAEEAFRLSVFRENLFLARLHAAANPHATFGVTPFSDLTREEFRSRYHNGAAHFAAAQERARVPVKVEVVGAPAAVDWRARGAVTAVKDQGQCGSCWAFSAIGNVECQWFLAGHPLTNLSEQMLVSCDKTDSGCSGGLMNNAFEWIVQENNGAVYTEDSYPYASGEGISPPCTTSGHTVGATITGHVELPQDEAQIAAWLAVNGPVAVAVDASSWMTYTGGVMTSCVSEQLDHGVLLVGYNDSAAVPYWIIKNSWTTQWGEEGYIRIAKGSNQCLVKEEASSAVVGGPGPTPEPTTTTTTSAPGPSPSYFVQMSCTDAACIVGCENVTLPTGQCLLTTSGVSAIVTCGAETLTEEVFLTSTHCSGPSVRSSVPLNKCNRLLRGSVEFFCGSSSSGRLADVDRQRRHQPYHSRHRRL

Row | SMILES | IC50 (Trypanosoma cruzi [1]) [µM] | IC50 (Trypanosoma cruzi [2]) [µM] | IC50 (Cruzipain [3]) [µM] | IC50 (Cruzipain [5]) [µM] | selectivity ratio [4] | IC50 (J774) [µM]
1 | COc1cc(/C=N/NC(=O)/C=C/c2ccc3c(c2)OCO3)cc([N+](=O)[O-])c1O | > 1100 |  |  |  |  | 
2 | O=C(/C=C/c1ccccc1)N/N=C/c1ccc(Cl)cc1 | > 1100 | > 100 |  |  |  | 
3 | COc1ccc(/C=N/NC(=O)/C=C/c2ccccc2)cc1OC | > 1100 | > 100 |  |  |  | 
4 | O=C(/C=C/c1ccccc1)N/N=C/c1ccccc1O | 5.9 | 6.6 |  | 52.2 | 71 | 420
5 | COc1ccc(/C=N/NC(=O)/C=C/c2ccccc2)cc1O | > 1100 | > 100 |  |  |  | 
6 | O=C(/C=C/c1ccccc1)N/N=C/c1ccc(O)cc1 | > 1100 | > 100 |  |  |  | 
7 | COc1cc(/C=N/NC(=O)/C=C/c2ccccc2)cc([N+](=O)[O-])c1O | > 1100 | 40 |  |  |  | 
8 | COc1cc(/C=C/C(=O)N/N=C/c2ccccc2O)cc([N+](=O)[O-])c1OC | 17 |  |  | 83.9 | 32 | 550
9 | COc1cc(/C=C/C(=O)N/N=C/c2ccccc2O)cc(OC)c1OC | 78.8 |  |  |  |  | 
10 | COc1cc(/C=N/NC(=O)/C=C/c2cc(OC)c(OC)c(OC)c2)cc([N+](=O)[O-])c1O | 18 |  |  | 45.9 | 134 | 2410
11 | COc1cc(/C=N/NC(=O)CCc2ccccc2)cc([N+](=O)[O-])c1O | > 1100 |  |  |  |  | 
12 | O=C(/C=C/c1ccc2c(c1)OCO2)N/N=C/c1ccccc1O | 5.6 |  |  | 74.8 | 50 | 281
13 | O=C(/C=C/c1ccccc1)N/N=C/c1ccc(F)cc1 | > 1100 | > 100 |  |  |  | 
14 | O=C(/C=C/c1ccc2c(c1)OCO2)c1ccc(Br)cc1 |  |  | 20 |  |  | 

More lines, main results first:

Row | IC50 (Trypanosoma cruzi [1]) [µM] | IC50 (Trypanosoma cruzi [2]) [µM] | IC50 (Cruzipain [3]) [µM] | IC50 (Cruzipain [5]) [µM] | SMILES | selectivity ratio [4] | IC50 (J774) [µM]
15 | 107 | > 100 |  |  | O=C(/C=C/c1ccccc1)N/N=C/c1ccc(O)c(O)c1 |  | 
16 |  |  | 0.6 |  | COc1ccc2cc(O)c(C(=O)N/N=C/c3c(O)ccc4ccccc34)cc2c1 |  | 
17 | 10.8 | 0.122 |  |  | O=C(Cn1ccnc1[N+](=O)[O-])NCc1ccccc1 [BENZNIDAZOLE] | 356 | 3840
18 | 65 |  |  |  | COc1ccc(/C=C/C(=O)N/N=C/c2ccccc2O)cc1OC |  | 
19 | > 1100 |  |  |  | O=C(/C=C/c1ccccc1)N/N=C/c1ccc(Br)cc1 |  | 
20 | > 1100 | 81 |  |  | O=C(/C=C/c1ccccc1)N/N=C/c1ccc([N+](=O)[O-])cc1 |  | 
21 | 127 | 73 |  |  | COc1cc(/C=N/NC(=O)/C=C/c2ccccc2)ccc1O |  | 
22 | 93 |  |  |  | COc1cc(/C=N/NC(=O)c2ccc3ccccc3c2)cc([N+](=O)[O-])c1O |  | 
23 | 71 | 70 |  |  | COc1cc(/C=N/NC(=O)/C=C/c2ccccc2)cc(OC)c1OC |  | 
24 | > 1100 |  |  |  | COc1ccc(/C=C/C(=O)N/N=C/c2cc(OC)c(O)c([N+](=O)[O-])c2)cc1OC |  | 
25 | 79 |  |  |  | COc1cc(/C=C/C(=O)N/N=C/c2ccccc2)cc([N+](=O)[O-])c1O |  | 
26 | > 1100 | > 100 |  |  | COc1ccc(/C=N/NC(=O)/C=C/c2ccccc2)cc1 |  | 
27 | > 1100 | > 100 |  |  | O=C(/C=C/c1ccccc1)N/N=C/c1ccccc1 |  | 
28 | 93 |  |  |  | O=C(N/N=C/c1ccccc1O)c1ccc2ccccc2c1 |  | 
29 | > 1100 | 61 |  |  | O=C(/C=C/c1ccccc1)N/N=C/c1ccc2c(c1)OCO2 |  | 
30 | 18 |  |  | > 100 | O=C(CCc1ccccc1)N/N=C/c1ccccc1O | 90 | 1630
31 | 16 |  |  | 44.7 | COc1cc(/C=N/NC(=O)/C=C/c2cc(OC)c(OC)c([N+](=O)[O-])c2)cc([N+](=O)[O-])c1O | 116 | 1860
